Tests used:
[1] = test system: mitochondrial MetRS (mitochondrial protein synthesis); experiment: Selectivity index, ratio of EC50 for inhibition of mitochondrial MetRS-mediated mitochondrial protein synthesis in human HepG2 cells to EC50 for antitrypanosomal activity against blood stream form of Trypanosoma brucei brucei 427; format: toxicity, cell-based; details: read-out: Ratio EC50
[2] = test system: Trypanosoma brucei brucei; experiment: Antitrypanosomal activity against blood stream form of Trypanosoma brucei brucei 427 assessed as parasite growth inhibition incubated for 48 hrs by alamar blue dye based assay; format: functional, organism-based; details: Trypanosoma brucei, 427, 48 h
How it was run: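 Bloodstream-form BSF 427 parasites in HMI-9 with 10% heat-inactivated FBS and penicillin/streptomycin, 37 °C, 5% CO₂; 10 000 cells/well initial inoculum; serial 3-fold dilutions in triplicate; Alamar Blue read at 48 h. Pentamidine control.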

[3] = Cytotoxicity against human WIL2-NS cells assessed as reduction in cell viability after 48 hrs by alamar blue dye based assay
How it was run: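 CRL-8155 lymphocytic cells in RPMI with 10% heat-inactivated FBS, 2 mM L-glutamine, 0.4 mM sodium pyruvate, penicillin/streptomycin, 37 °C, 5% CO₂; 30 000 cells/well; quadruplicate serial 3-fold dilutions from 50 µM (or 25 µM); AlamarBlue at 48 h, 50 µM quinacrine as background; percent inhibition versus untreated wells; single experiment.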

[4] = Ratio of drug level in brain to plasma in Swiss Webster mouse at 5 mg/kg, ip measured after 60 mins by LC-MS analysis; format: ADME, organism-based; details: 1 h
How it was run: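 Swiss Webster mice, triplicate, 5 mg kg⁻¹ IP in 7% Tween80, 5% DMSO, 3% EtOH in saline; plasma and brain collected 1 h post-dose; brain homogenized in water, extracts measured by LC-MS/MS; brain levels corrected for 3% v/w blood content.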

[5] = molecular target: T1, Methionine--tRNA ligase, mitochondrial (Homo sapiens, UniProt Q96GW9); experiment: Inhibition of mitochondrial MetRS-mediated mitochondrial protein synthesis in human HepG2 cells measured after 6 days by ELISA; format: cell-based
T1 sequence (Q96GW9 whole entry): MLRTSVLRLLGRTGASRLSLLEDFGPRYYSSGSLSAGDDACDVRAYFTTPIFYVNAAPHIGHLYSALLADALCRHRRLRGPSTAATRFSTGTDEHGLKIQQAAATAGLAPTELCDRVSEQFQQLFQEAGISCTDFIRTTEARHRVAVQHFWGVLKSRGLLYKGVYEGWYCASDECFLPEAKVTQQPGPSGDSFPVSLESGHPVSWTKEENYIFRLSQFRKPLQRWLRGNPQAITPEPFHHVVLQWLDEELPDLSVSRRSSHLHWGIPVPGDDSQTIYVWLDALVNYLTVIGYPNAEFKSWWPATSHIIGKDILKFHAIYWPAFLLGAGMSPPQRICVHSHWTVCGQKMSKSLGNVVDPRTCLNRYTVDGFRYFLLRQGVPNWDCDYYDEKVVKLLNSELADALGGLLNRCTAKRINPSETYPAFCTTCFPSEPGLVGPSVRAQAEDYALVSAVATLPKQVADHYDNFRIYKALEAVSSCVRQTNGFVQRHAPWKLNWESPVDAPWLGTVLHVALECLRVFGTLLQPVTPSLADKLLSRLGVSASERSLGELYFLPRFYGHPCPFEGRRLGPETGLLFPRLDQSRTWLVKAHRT
How it was run: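 HepG2 seeded 6000 cells/well on collagen-coated plates, grown 24 h in DMEM/F12 with 10% FBS, pyruvate, antibiotics; then serial 3-fold dilutions from 25 µM in duplicate, 6 days at 37 °C, medium with compound refreshed every 48 h; paraformaldehyde-fixed, COX-1 quantified by in-cell ELISA. Chloramphenicol control.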

[6] = Cytotoxicity against human HepG2 cells assessed as reduction in cell viability after 48 hrs by alamar blue dye based assay
[7] = Inhibition of recombinant N-terminal His6-tagged trypanosoma brucei brucei 427 Methionyl-tRNA synthetase (237 to 773 residues) expressed in Escherichia coli assessed as ATP depletion using L-methionine and tRNA as substrate by Kinase-Glo luminescence assay

Row | Structure (SMILES) | EC50 [2] | BPR [4] | EC50 [5] | selectivity ratio [1] | CC50 at 48 h [3] | CC50 at 48 h [6] | IC50 [7]
1 | CCn1c(Cc2ccc(Cl)cc2Cl)cn(Cc2nc3c(Cl)cccc3[nH]2)c1=O | 210 nM |  |  |  | > 50000 nM | > 50000 nM | 
2 | CCn1c(Cc2ccc(Cl)cc2Cl)cn(Cc2nc3cc(C(F)(F)F)ccc3[nH]2)c1=O | > 2000 nM |  |  |  | > 50000 nM | > 50000 nM | 
3 | COc1ccc(-c2nccn3c(=O)n(Cc4nc5nc(Cl)ccc5[nH]4)cc23)c(Cl)c1 | 31 nM |  |  |  | > 50000 nM | > 50000 nM | 
4 | O=c1[nH]c(Cc2ccc(Cl)cc2Cl)cn1Cc1nc2ccccc2[nH]1 | 350 nM |  |  |  |  |  | < 40 nM
5 | FC(F)(F)c1ccc(-c2cccc3nc(Cc4nc5nc(Cl)ccc5[nH]4)cn23)c(Cl)c1 | 1780 nM |  |  |  |  |  | 
6 | CCn1c(Cc2ccc(Cl)cc2Cl)cn(Cc2nc3ccccc3[nH]2)c1=O | 40 nM |  |  |  | > 50000 nM | > 50000 nM | 
7 | O=c1n(Cc2nc3nc(F)ccc3[nH]2)cc(Cc2ccc(Cl)cc2Cl)n1C1CCOCC1 | 5.8 nM |  |  |  | > 50000 nM | > 50000 nM | 
8 | CCOc1ccc(-c2cccc3nc(Cc4nc5nc(Cl)ccc5[nH]4)cn23)c(Cl)c1 | 1900 nM |  |  |  |  |  | 
9 | CCn1c(Cc2ccc(Cl)cc2Cl)cn(Cc2nc3cnccc3[nH]2)c1=O | 390 nM |  |  |  | > 50000 nM | > 50000 nM | 
10 | COc1cc(-c2cccc3nc(Cc4nc5nc(F)ccc5[nH]4)cn23)c(Cl)cc1Cl | 8.4 nM | 0.6% | 1750 nM | 203 | 10400 nM | > 50000 nM | 
11 | COc1ccc(-c2cccn3cc(Cc4nc5nc(Cl)ccc5[nH]4)nc23)c(Cl)c1 | > 2000 nM |  |  |  |  |  | 
12 | CCn1c(Cc2ccc(Cl)cc2Cl)cn(Cc2nc3cc(C)ccc3[nH]2)c1=O | 110 nM |  |  |  | > 50000 nM | > 50000 nM | 
13 | CCn1c(Cc2ccc(Cl)cc2Cl)cn(Cc2nc3ccccc3o2)c1=O | > 2000 nM |  |  |  | > 50000 nM | > 50000 nM | 
14 | CCn1c(Cc2ccc(Cl)cc2Cl)cn(Cc2nc3cc(Cl)c(Cl)cc3[nH]2)c1=O | 660 nM |  |  |  | 31600 nM | 31300 nM | 
15 | CCn1c(Cc2ccc(Cl)cc2Cl)cn(Cc2nc3c(F)cccc3[nH]2)c1=O | 31 nM |  |  |  | 45000 nM | > 50000 nM | 
16 | Clc1ccc(-c2cccc3nc(Cc4nc5nc(Cl)ccc5[nH]4)cn23)c(Cl)c1 | 64 nM |  |  |  | 16100 nM | 43200 nM | 

Row | Structure (SMILES) | EC50 [2] | BPR [4] | EC50 [5] | selectivity ratio [1] | CC50 at 48 h [3] | CC50 at 48 h [6] | IC50 [7]
17 | COc1ccc(-c2cccc3nc(Cc4nc5nc(F)ccc5[nH]4)cn23)c(Cl)c1 | 59 nM |  |  |  | 15700 nM | > 50000 nM | 
18 | Clc1cc(Cl)cc(-c2cccc3nc(Cc4nc5nc(Cl)ccc5[nH]4)cn23)c1 | 196 nM |  |  |  |  |  | 
19 | O=c1n(Cc2nc3nc(F)ccc3[nH]2)cc(Cc2ccc(Cl)cc2Cl)n1C1CCCCC1 | 16 nM |  |  |  | 30400 nM | 33200 nM | 
20 | O=c1n(Cc2nc3nc(F)ccc3[nH]2)cc(Cc2ccc(Cl)cc2Cl)n1CC(F)F | 5.9 nM | 0% | 175 nM | 30 | 33300 nM | > 50000 nM | 
21 | CCn1c(Cc2ccc(Cl)cc2Cl)cn(Cc2nc3c(F)c(F)ccc3[nH]2)c1=O | 26 nM |  |  |  | 41000 nM | 40600 nM | 
22 | COc1ccc(-c2cccc3nc(Cc4nc5nc(Cl)ccc5[nH]4)cn23)c(Cl)c1 | 24 nM |  |  |  | 13000 nM | > 50000 nM | 
23 | CCn1c(Cc2ccc(Cl)cc2Cl)cn(Cc2nc3ncccc3[nH]2)c1=O | 17 nM |  |  |  | > 50000 nM | > 50000 nM | 
24 | Cc1ccc(-c2cccc3nc(Cc4nc5nc(Cl)ccc5[nH]4)cn23)c(Cl)c1 | > 2000 nM |  |  |  |  |  | 
25 | CCn1c(Cc2ccc(Cl)cc2Cl)cn(Cc2nc3cc(Cl)ccc3[nH]2)c1=O | 69 nM |  |  |  | 27100 nM | 45300 nM | 
26 | COc1cc(Cl)c(-c2cccc3nc(Cc4nc5nc(F)ccc5[nH]4)cn23)cc1OC | 7.2 nM | 0% | 316 nM | 45 | > 25000 nM | > 25000 nM | 
27 | CCn1c(Cc2ccc(Cl)cc2Cl)cn(Cc2nc3c(Cl)cc(Cl)cc3[nH]2)c1=O | 1600 nM |  |  |  | 38200 nM | 43700 nM | 
28 | COc1ccc(-c2cncc3nc(Cc4nc5nc(Cl)ccc5[nH]4)cn23)c(Cl)c1 | 32 nM |  |  |  | > 50000 nM | > 50000 nM | 
29 | CCn1c(Cc2ccc(Cl)cc2Cl)cn(Cc2nc3cc(Cl)c(F)cc3[nH]2)c1=O | 220 nM |  |  |  | 20900 nM | 29800 nM | 
30 | O=C(N[C@H](CO)[C@H](O)c1ccc([N+](=O)[O-])cc1)C(Cl)Cl [CHLORAMPHENICOL] |  |  | 7900 nM |  |  |  | 
31 | CCN(CC)CCCC(C)Nc1c2ccc(Cl)cc2nc2ccc(OC)cc12 (configuration not stated) [QUINACRINE] |  |  |  |  | 4800 nM | 7600 nM | 

Now from value to compound, other results behind:

Row | EC50 [2] | BPR [4] | EC50 [5] | Structure (SMILES) | selectivity ratio [1] | CC50 at 48 h [3] | CC50 at 48 h [6] | IC50 [7]
32 | 3.5 nM | 0% | 507 nM | COc1cc(-c2cccc3nc(Cc4nc5nc(Cl)ccc5[nH]4)cn23)c(Cl)cc1Cl | 145 | 9500 nM | > 50000 nM | 
33 | 2.3 nM |  |  | CC(C)n1c(Cc2ccc(Cl)cc2Cl)cn(Cc2nc3nc(F)ccc3[nH]2)c1=O |  | > 50000 nM | > 50000 nM | 
34 | 3.6 nM |  |  | COc1ccc(Cc2cn(Cc3nc4nc(Cl)ccc4[nH]3)c(=O)n2CC(F)F)c(Cl)c1 |  | > 50000 nM | > 50000 nM | 
35 | 3 nM | 0% | 430 nM | O=c1n(Cc2nc3nc(Cl)ccc3[nH]2)cc(Cc2ccc(Cl)cc2Cl)n1CC(F)F | 143 | > 50000 nM | > 50000 nM | 
36 | 3.1 nM | 0.5% | 478 nM | COc1cc(Cl)c(-c2cccc3nc(Cc4nc5nc(Cl)ccc5[nH]4)cn23)cc1OC | 154 | 19000 nM | 28200 nM | 
37 | ≤ 0.9 nM |  |  | CCCn1c(Cc2ccc(Cl)cc2Cl)cn(Cc2nc3nc(Cl)ccc3[nH]2)c1=O |  | 37800 nM | 26400 nM | 
38 | 1 nM | 0% | 39 nM | CCn1c(Cc2ccc(OC)cc2Cl)cn(Cc2nc3nc(Cl)ccc3[nH]2)c1=O | 39 | > 50000 nM | > 50000 nM | 
39 | 5.1 nM | 5.5% | 195 nM | CCCn1c(Cc2ccc(Cl)cc2Cl)cn(Cc2nc3nc(F)ccc3[nH]2)c1=O | 38 | > 50000 nM | > 50000 nM | 
40 | 1.8 nM | 0% | 75 nM | CCn1c(Cc2ccc(OC)cc2Cl)cn(Cc2nc3nc(F)ccc3[nH]2)c1=O | 42 | > 50000 nM | > 50000 nM | 
41 | 3 nM |  |  | O=c1n(Cc2nc3nc(F)ccc3[nH]2)cc(Cc2ccc(Cl)cc2Cl)n1CC1CCOCC1 |  | > 50000 nM | > 50000 nM | 
42 | 3.4 nM | 0.1% | 290 nM | CCn1c(Cc2ccc(Cl)cc2Cl)cn(Cc2nc3nc(F)ccc3[nH]2)c1=O | 85 | > 50000 nM | > 50000 nM | 
43 | 1.6 nM | 9.6% | 42 nM | CCn1c(Cc2ccc(Cl)cc2Cl)cn(Cc2nc3nc(Cl)ccc3[nH]2)c1=O | 26 | > 50000 nM | > 50000 nM | 
44 | 4.6 nM |  |  | O=c1n(Cc2nc3nc(F)ccc3[nH]2)cc(Cc2ccc(Cl)cc2Cl)n1CC1(O)CCOCC1 |  | > 50000 nM | > 50000 nM | 
45 | 1.7 nM |  |  | N=C(N)c1ccc(OCCCCCOc2ccc(C(=N)N)cc2)cc1 [PENTAMIDINE] |  |  |  | 

— ChEMBL document CHEMBL4699413, “Structure-guided discovery of selective methionyl-tRNA synthetase inhibitors with potent activity against Trypanosoma brucei” (RSC Med Chem, 2020)
